Results collected from several papers.
Read-out: cell growth or viability

| Compound | cell line | technique | time | IC50 [µM] |
| --- | --- | --- | --- | --- |
| COc1cnccc1Cn1nc(-c2ccc(CO)o2)c2ccccc21 | HuCCT-1 | ATP luminescence |  | > 46 |
| CCCn1cnc2ccc(-c3ccc(N4CCC(C)CC4=O)nc3)cc2c1=O (stereo not shown) | HCC827 | CCK-8 | 72 h | > 10 |
| Cc1nc(Nc2ncc(C(=O)Nc3c(C)cccc3Cl)s2)cc(N2CC[C@H](O)C2)n1 | KARPAS-299 | ATP luminescence | 72 h | > 10 |
| COc1cc(Cn2nc(-c3ccc(CO)o3)c3ccccc32)ccn1 | HuCCT-1 | ATP luminescence |  | > 46 |
| O=C1CS/C(=N\c2cc(C(F)(F)F)ccc2-c2nnc(N3C(=O)CS/C3=N\c3ccc(F)cc3)s2)N1c1ccc(F)cc1 | WI-38 | MTT |  | 19.2 |
| CCCCC(=O)Nc1ccc(-c2ccc3ncn(CC4CC4)c(=O)c3c2)cn1 | HCC827 | CCK-8 | 72 h | 0.056 |
| C=CC(C)(C)c1[nH]cnc1/C=C1/NC(=O)[C@H](C(C)C)NC1=O | ASPC1 | SRB |  | > 15 |
| O=C1CS/C(=N\c2ccccc2Cl)N1c1nnc(-c2ccc(C(F)(F)F)cc2/N=C2\SCC(=O)N2c2ccccc2Cl)s1 | WI-38 | MTT |  | 49.2 |
| CCCCCC(=O)Nc1ccc(-c2ccc3ncn(CCC)c(=O)c3c2)cn1 | HCC827 | CCK-8 | 72 h | 0.16 |
| OCc1ccc(-c2nn(Cc3ccccn3)c3cccnc23)o1 | HuCCT-1 | ATP luminescence |  | > 46 |
| COc1cccc2c1C(=O)c1c(O)c3c(c(O)c1C2=O)C[C@@](O)(C(=O)CO)C[C@@H]3O[C@H]1C[C@H](N)[C@H](O)[C@H](C)O1 | ASPC1 | SRB |  | 5.91 |
| CCCCC(=O)Nc1ccc(-c2ccc3ncn(CCCF)c(=O)c3c2)cn1 | HCC827 | CCK-8 | 72 h | 0.092 |
| O=C1CS/C(=N\c2cc(C(F)(F)F)ccc2-c2nnc(N3C(=O)CS/C3=N\c3cccc(Cl)c3)s2)N1c1cccc(Cl)c1 | WI-38 | MTT |  | 47.1 |
| OCc1ccc(-c2nn(Cc3ccccc3)c3ccccc23)o1 | HuCCT-1 | ATP luminescence |  | > 46 |
| Nc1c([I+]c2ccccc2)c(=O)oc2ccccc12 | HaCaT | MTT | 48 h | 65.4 |
| CC1(P2(=O)CCCCC2)CCCCC1 | HaCaT | MTT | 72 h | > 100 |
| COc1cc(C2C3=C(COC3=O)N(CCO)c3cc4c(cc32)CCC4)cc(OC)c1OC (stereo not shown) | E0771 | ATP luminescence | 48 h | 0.039 |
| Cc1cccc([N+](=O)[O-])c1N=C1SCC(=O)N1c1nnc(-c2ccc(C(F)(F)F)cc2N=C2SCC(=O)N2c2c(C)cccc2[N+](=O)[O-])s1 | WI-38 | MTT |  | 67.5 |
| CCCCC(=O)Nc1ccc(-c2ccc3ncn(CCC)c(=O)c3c2)cn1 | HCC827 | CCK-8 | 72 h | 0.037 |
